High-throughput results: PubChem BioAssay, several laboratories
TNAP inh hi DEA: TNAP (human) inhibition, high acceptor | P05186 | purified TNAP, CDP-star luminescence, 1 M DEA | inhibition, % at 20 µM | hit rate 0.03% among 200,000 | AID 1135;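 active means over 50% inhibition of tissue-nonspecific alkaline phosphatase at 20 µM in the single-dose screen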;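 further: plate controls were DMSO wells for no effect and EDTA-quenched wells as full inhibition for full effect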
Target sequence (P05186 whole entry, looked up): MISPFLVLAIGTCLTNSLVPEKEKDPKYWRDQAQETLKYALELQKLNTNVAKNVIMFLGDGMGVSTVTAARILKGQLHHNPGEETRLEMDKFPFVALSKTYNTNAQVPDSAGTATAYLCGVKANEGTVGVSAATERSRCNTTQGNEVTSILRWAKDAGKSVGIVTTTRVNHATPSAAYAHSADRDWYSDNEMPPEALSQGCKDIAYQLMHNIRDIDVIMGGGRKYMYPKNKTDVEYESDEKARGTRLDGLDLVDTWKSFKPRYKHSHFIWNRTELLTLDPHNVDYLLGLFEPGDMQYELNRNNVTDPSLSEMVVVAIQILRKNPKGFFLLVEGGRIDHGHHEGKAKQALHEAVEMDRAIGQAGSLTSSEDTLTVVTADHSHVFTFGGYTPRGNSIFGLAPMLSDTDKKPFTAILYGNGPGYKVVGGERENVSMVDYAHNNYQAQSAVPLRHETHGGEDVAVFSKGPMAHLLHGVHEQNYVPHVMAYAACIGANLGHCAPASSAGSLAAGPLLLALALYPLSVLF
TNAP inh noacc: TNAP (human) inhibition, acceptor-free conditions; AID 1012; hit rate 0.26% among 200,000; purified TNAP, CDP-star luminescence, 30 min; P05186; inhibition, % at 20 µM;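 active means tissue-nonspecific alkaline phosphatase inhibition above about 50% at 20 µM in the single-dose screen, limit read from the data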;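 further: 0% = DMSO negative control and 100% = EDTA positive control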
BB579 growth dn: reduces growth of yeast BB579 in restrictive medium. AID 804. S. cerevisiae BB579 growth, OD615, 48 h. inhibition, % at 10 µM. hit rate 0.51% among 140,000;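 active means inhibition above a set limit, 3 SD over the mean compound inhibition, cut at about 44% in these data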
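Test system: Saccharomyces cerevisiae DeaD strain BB579, replicative lifespan model yeast | Buffer or medium: Restrictive CSMM-D medium | Doses: One dose, 10 µM compound with 0.25% DMSO | Incubation: 48 h exposure, 30 °C | Detection: Culture absorbance at 615 nm | Control set: Amphotericin B at 10 µg/mL as positive control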
TNAP act hiacc: increases human TNAP activity under high phosphate acceptor concentration; activation factor at 20 µM; 200,000 tested, under 10 active; purified TNAP, CDP-star luminescence, 1 M DEA, 30 min; hits give high values; 0 = EDTA background, 1 = DMSO-only activity;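 active means activation factor at least 2 at 20 µM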
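Control set: EDTA negative control, DMSO positive control / Assay system: human TNAP / Quantity: TNAP 1/800 final / Evaluation: TNAP activation factor scaled between EDTA and DMSO control wells / Measured by: luminescent substrate turnover signal / Compound dosing: one dose, 20 µM / Times: 30 min enzyme reaction at room temperature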
RAM inhibit: yeast RAM network inhibition | S. cerevisiae dse1pr::URA3 reporter, 5-FOA growth OD615, 2 d; analog-sensitive cbk1-as2 kinase mutant strain | inhibition, % at 50 µM | hit rate 1.8% among 190,000 | AID 868;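 active means inhibition above a set limit, 3 SD over mean compound inhibition, cut at about 8.4% in these data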;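 further: 0% = DMSO-only wells with no growth and 100% = 10 µM 1-NA-PP1 full growth; inhibition rescues growth on 5-FOA so higher OD means more RAM inhibition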
Yeast lifespan up: extends the lifespan of yeast. S. cerevisiae growth with nicotinamide, OD615; deaD strain in restrictive glucose medium. inhibition of the nicotinamide effect, % at 10 µM. hit rate 0.68% among 130,000;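 active means inhibition above a set limit, placed 3 SD over the median of all compounds, cut at about 26% in these data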;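 further: 0% = nicotinamide-treated wells and 100% = cells grown without nicotinamide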
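Assay system: DeaD-strain S. cerevisiae. Medium: CSMM-D glucose medium, restrictive. Reagent: nicotinamide, 1.5 mM, co-present with compound. Compound: 10 µM single point, 0.25% DMSO. Schedule: culture preincubation 4 h, compound exposure 48 h, both 30 °C. Detection: absorbance at 615 nm.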
* = called active by the depositor; · = no result shown. An excerpt weighted towards active compounds, which were near 2.8% of everything screened.

SMILES	TNAP inh hi DEA	TNAP inh noacc	BB579 growth dn	TNAP act hiacc	RAM inhibit	Yeast lifespan up
C=CCSC1=N/C(=C\c2cccnc2)C(=O)N1c1ccc(OC)cc1	0	-17	-8	1	4	0
CCCCCC(=O)N1CCN(CCN=CC2=C(O)CC(c3ccc(OC)cc3)CC2=O)CC1 (stereo unspecified)	-2	-4	-3	1	1	8
CCc1nnc(NC(=O)CSc2nc(-c3ccccc3)cc(-c3ccc(OC)cc3)c2C#N)s1	0	-12	-10	1	1	-1
CC1CCCN(CC(=O)Nc2ccc(S(=O)(=O)NC3CCCCC3)cc2)C1 (stereo unspecified)	4	0	-35	1	0	3
Cc1ccc(C(C(=O)Nc2ccc(C(C)C)cc2)N(C)C(=O)c2ccc(=O)[nH]c2)cc1 (stereo unspecified)	-5	-2	·	1.1	4	·
COc1ccc(-c2cc(N3C(=O)Nc4ccccc4N3O)n[nH]2)cc1	2	75*	-15	1	0	-5
Cc1nonc1CC(=O)N1CCCC(C(=O)c2ccc(Cl)cc2)C1 (stereo unspecified)	-6	-10	·	1.1	0	·
O=C(c1ccccc1)c1nc2ccccc2[nH]c1=O	3	-4	-53	1	2	76*
Cc1cc(/C=C\c2nc(O)c([N+](=O)[O-])c(=O)[nH]2)c(C)n1-c1ccccc1	5	5	·	0.9	8.7*	·
COc1ccccc1NC(=O)Cn1cnc2sc(C)c(S(=O)(=O)N3CCCCC3)c2c1=O	0	0	-43	1	8.9*	8
CCOc1ccc(-c2nnc(Nc3ccc(OC)c(C(=O)N4CCCCC4)c3)c3ccccc23)cc1	-4	-7	-14	1	0	3
COC(=O)c1ccc(C(=O)OC)c(NC(=O)CSCc2ccc(Br)cc2)c1	-4	-6	-31	1	11*	-2
Cc1cc(C)nc(/N=C(\N)N(Cc2ccccc2)Cc2ccccc2)n1	-1	-10	·	1	1	·
CC(C)NC1CS(=O)(=O)CC1O (stereo unspecified)	-3	-20	-22	1	0	58*
O=C(CSc1nnc(-c2ccccn2)n1Cc1ccccc1)N1CCCC1	-3	-1	8	1	1	-8
CCCCCOC(=O)CSc1nc2c(c(=O)[nH]c(=O)n2C)n1CCc1ccccc1	-5	-14	-27	1	3	92*
CC1=NOC(=O)/C1=C\c1ccc(-c2ccc(Cl)cc2Cl)o1	-2	-2	45*	1	0	5
O=C(COC(=O)c1cc(=O)[nH]c(=O)[nH]1)NCc1ccccc1	2	-13	1	1	1	-1
CC1CCCCC1NS(=O)(=O)c1ccc(-n2cnnn2)cc1 (stereo unspecified)	-6	-10	-24	1.1	2	46*
CN(Cc1ccccc1)C(=O)CSc1nc2ccccc2c(=O)n1Cc1ccco1	-5	-6	-33	1.1	9.2*	0
N#Cc1ccc2ccn(CC(=O)NCc3ccccc3)c2c1	-2	-6	-40	1	5	-12
Cc1ccc(SCc2nc(-c3ccccc3)no2)cc1	-4	-10	-15	1	2	-10
CS(=O)(=O)c1nc(-c2cccs2)cc(C(F)(F)F)n1	-5	-8	-26	1.1	-2	52*
Cc1nn2c(-c3ccncc3)nnc2c2ccccc12	-2	-1	89*	1	2	-13
CC(=O)NNc1ncnc2c1cnn2-c1ccc(C)c(C)c1	2	-190	·	1	0	·
SMILES	TNAP inh hi DEA	TNAP inh noacc	BB579 growth dn	TNAP act hiacc	RAM inhibit	Yeast lifespan up
CCCC(=O)C1=C(O)C(C(=O)OC)C(C)(C)CC1=Nc1ccc(N)cc1 (stereo unspecified)	-9	-9	-7	1.1	3	-1
CCCC(=O)Nc1sc2c(c1C(=O)OCC)CC(C)(C)OC2	1	-1	·	1	0	·
O=C(COc1ccc(Cl)cc1)NC1=NN(c2ccccc2)C(=O)C1	4	-2	62*	1	-1	0
Cc1cc(C(=O)Nc2nnc(C3CCCCC3)s2)no1	1	-1	-8	1	1	-6
Cc1ccc(-n2[nH]c(C)c(/C=N/Nc3ccc([N+](=O)[O-])cc3[N+](=O)[O-])c2=O)cc1	51*	35	-12	0.5	2	1
C=CCN1C(=O)C(CC(=O)O)SC1=Nc1ccc(C(=O)O)cc1 (stereo unspecified)	0	-6	·	1	0	·
Cc1ccc(-c2cc(C(=O)N/N=C/c3c[nH]c4ccccc34)[nH]n2)cc1	10	71*	-10	0.9	1	-1
O=c1nc(Nc2ccc(OCc3ccccc3)cc2)sc2ncccc12	-5	-20	·	1	9.3*	·
Brc1ccc(CSc2ccc3nnc(-c4cccnc4)n3n2)cc1	-3	-3	·	1	10*	·
Cc1ccc(CN(Cc2ccco2)S(=O)(=O)c2ccc(S(=O)(=O)NCC3CCCO3)cc2)cc1 (stereo unspecified)	-2	-4	-50	1	9.3*	6
CC(C)CCn1c(-c2nonc2N)nc2ccccc21	1	-1	-58	1	10*	·
COc1ccc2[nH]c3c(Cl)ncnc3c2c1	4	0	56*	1	0	-8
C=CCn1c(SCc2csc(C)n2)nc2sc3c(c2c1=O)CCCC3	-10	-8	-67	1.1	9.3*	-12
O=C(Nc1ccc(C(=O)O)cc1)/C(=C\c1ccc2c(c1)OCO2)NC(=O)c1ccc(Br)cc1	-2	-6	·	1	11*	·
Cc1c(/C=N/NC(=O)c2ccc3c(c2)OCO3)cnn1C	-3	-14	-19	1	2	3
CCN1C(=O)/C(=C2/C(=O)N3c4c(cc(OC(C)=O)cc42)C(C)=CC3(C)C)SC1=S	23	14	-29	0.8	8.7*	3
O=C(N/N=C/c1cccc([N+](=O)[O-])c1)c1ccccc1-n1cccc1	2	-5	·	1	0	·
CN(c1ccccc1)S(=O)(=O)c1cccc(C(=O)OCC(=O)NCc2ccc3c(c2)OCO3)c1	-2	-12	-34	1	10*	5
C=CCOc1ccc(/C=C2\C(=N)N3N=C(S(=O)(=O)CC)SC3=NC2=O)cc1OC	-1	-12	·	1	9.6*	·
COC1(c2ccccc2)NC(=S)NN=C1c1ccccc1 (stereo unspecified)	-3	-2	0	1	1	-2
